# From ChEMBL document CHEMBL4425101, “Design, Synthesis, and Characterization of Cyclic Peptidomimetics of the Inducible Nitric Oxide Synthase Binding Epitope That Disrupt the Protein-Protein Interaction Involving SPRY Domain-Containing Suppressor of Cytokine Signaling Box Protein (SPSB) 2 and Inducible Nitric Oxide Synthase” (J Med Chem, 2016)
# Activity calls are given as the source filed them. The calls are words filed in the database; no cut-off is given here. Where a SMILES comes first, the peptide text is derived from it. Bridges are numbered along the chain shown (N, C = ends).
# Columns and labels:
# [1] = target: T1, SPRY domain-containing SOCS box protein 2 (Mus musculus) (UniProt O88838); test: Binding affinity to mouse 5-F-Trp-SPSB2 assessed as downward shift of Trp207 residue resonance at protein to compound molar ratio of 1:5 by 19F-NMR spectroscopy
# T1 sequence (whole entry): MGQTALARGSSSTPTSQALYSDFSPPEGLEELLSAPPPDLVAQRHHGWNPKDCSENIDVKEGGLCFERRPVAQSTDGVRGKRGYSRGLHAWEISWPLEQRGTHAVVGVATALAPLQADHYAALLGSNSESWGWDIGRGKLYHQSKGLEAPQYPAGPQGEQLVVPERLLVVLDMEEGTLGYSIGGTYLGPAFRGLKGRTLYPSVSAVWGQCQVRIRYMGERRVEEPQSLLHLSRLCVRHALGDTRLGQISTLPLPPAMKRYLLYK
# Procedure, shortened: (§1)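 19F NMR of 5F-Trp-labelled SPSB2 with added peptidomimetic, recorded at 30 °C and 564 MHz on a cryoprobe tuned to 19F.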
# [2] = target: T1, SPRY domain-containing SOCS box protein 2 (Mus musculus); test: Binding affinity to recombinant GST-tagged mouse SPSB2 (12 to 224 residues) expressed in Escherichia coli BL21 (DE3) assessed as association rate by SPR analysis
# Procedure, shortened: (§2)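 SPSB2 amine-coupled to a CM5 sensor chip. Peptidomimetics flowed over at increasing concentrations in running buffer (10 mM HEPES, 150 mM NaCl, 3 mM EDTA, 0.05% Tween 20, pH 7.4) at 25 °C. Sensorgrams fitted to a single-site binding model.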
# [3] = target: T1, SPRY domain-containing SOCS box protein 2 (Mus musculus); test: Binding affinity to recombinant GST-tagged mouse SPSB2 (12 to 224 residues) expressed in Escherichia coli BL21 (DE3) assessed as dissociation rate by SPR analysis; procedure, shortened: as §2
# Mus musculus = species: Mus musculus; test: Inhibition of recombinant GST-tagged mouse SPSB2 (12 to 224 residues) expressed in Escherichia coli BL21 (DE3)/ full length iNOS (unknown origin) interaction in LPS/IFN-gamma-stimulated mouse BMDM assessed as reduction in iNOS level preincubated for 2 hrs measured after 1 hr by Western blot analysis
# Procedure, shortened: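 Lysates of cultured murine BMDM incubated 2 h with 2.5 μg/mL GST-SPSB2 SPRY domain or GST alone, with or without 10 μM peptidomimetic. Then 1 h with glutathione Sepharose beads to pull down the complex. Bound iNOS detected by reducing SDS-PAGE, anti-iNOS immunoblot and ECL. Membrane reprobed with anti-GST to check loading.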
# [4] = target: T2, SPRY domain-containing SOCS box protein 2 (Mus musculus, UniProt O88838); test: Binding affinity to recombinant GST-tagged mouse SPSB2 (12 to 224 residues) expressed in Escherichia coli BL21 (DE3) by SPR analysis; procedure, shortened: as §2
# T2 sequence (O88838 whole entry): T1 sequence (whole entry)
# [5] = target: T2, SPRY domain-containing SOCS box protein 2; test: Binding affinity to recombinant GST-tagged mouse SPSB2 (12 to 224 residues) expressed in Escherichia coli BL21 (DE3) by ITC method
# Procedure, shortened: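 ITC at 25 °C in 50 mM phosphate pH 7.4, 150 mM NaCl. Cell held 50 μM SPSB2, buffer-exchanged on a PD-10 column; syringe held compound from a 5 mM stock. Stirred at 1000 rpm. One 0.2 μL injection, then 29 injections of 1 μL. KD and ΔH from a nonlinear least-squares fit to a one-set-of-sites (1:1) model.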
# [6] = target: T1, SPRY domain-containing SOCS box protein 2 (Mus musculus); test: Binding affinity to mouse 5-F-Trp-SPSB2 assessed as induction of sharpening of Trp207 resonance by measuring increase in peak height at protein to compound molar ratio of 1:5 by 19F-NMR spectroscopy; procedure, shortened: as §1
# [7] = target: T1, SPRY domain-containing SOCS box protein 2 (Mus musculus); test: Potency index, ratio of Ac-DINNNNH2 Kd to compound Kd for recombinant GST-tagged mouse SPSB2 (12 to 224 residues) expressed in Escherichia coli BL21 (DE3) by SPR analysis
# [8] = target: T1, SPRY domain-containing SOCS box protein 2 (Mus musculus); test: Ratio of Kd for recombinant GST-tagged mouse SPSB2 (12 to 224 residues) expressed in Escherichia coli BL21 (DE3) by ITC method to Kd for recombinant GST-tagged mouse SPSB2 (12 to 224 residues) expressed in Escherichia coli BL21 by SPR analysis
Activity [1],K [2],K [3],Inhibition of SPSB2-iNOS interaction (qualitative) (Mus musculus),Kd [4],Kd [5],Molecule,further results
Active,,,,,,CC[C@H](C)[C@@H]1NC(=O)[C@H](CC(=O)O)NC(=O)[C@H](C(C)C)NC(=O)[C@@H](NC(C)=O)CSSC[C@@H](C(N)=O)NC(=O)[C@H](CC(N)=O)NC(=O)[C@H](CC(N)=O)NC(=O)[C@H](CC(N)=O)NC1=O (Ac-CVDINNNC-NH2; disulfide 1-8),
Active,11 ×10⁵ /M/s,6 ×10⁻² /s,Active,,,CC[C@H](C)[C@@H]1NC(=O)[C@@H](CC(=O)O)NC(=O)c2ccccc2NC(=O)[C@H](CC(N)=O)NC(=O)[C@H](CC(N)=O)NC(=O)[C@@H](CC(N)=O)NC1=O,
Active,11.9 ×10⁵ /M/s,8 ×10⁻² /s,Active,,,CC[C@H](C)[C@@H]1NC(=O)[C@@H](CC(=O)O)OCC(=O)N(C)NC(=O)[C@H](CC(N)=O)NC(=O)[C@H](CC(N)=O)NC(=O)[C@@H](CC(N)=O)NC1=O,
,,,,0.099 µM,0.083 µM,CC[C@H](C)[C@@H]1NC(=O)[C@@H](CC(=O)O)OCC(=O)N(C)NC(=O)[C@H](CC(N)=O)NC(=O)[C@H](CC(N)=O)NC(=O)[C@H](CC(N)=O)NC1=O,
,,,,0.465 µM,0.442 µM,CC[C@H](C)[C@@H]1NC(=O)[C@H](CC(=O)O)OCCNC(=O)[C@H](CC(N)=O)NC(=O)[C@H](CC(N)=O)NC(=O)[C@H](CC(N)=O)NC1=O,
inactive,4.7 ×10⁵ /M/s,26 ×10⁻² /s,Active,,,CC[C@@H](C)[C@@H]1NC(=O)[C@H](CC(=O)O)OCCNC(=O)[C@@H](CC(N)=O)NC(=O)[C@@H](CC(N)=O)NC(=O)[C@@H](CC(N)=O)NC1=O,Activity [6]: 25%
Active,8.6 ×10⁵ /M/s,2 ×10⁻² /s,Active,,,CC[C@H](C)[C@@H]1NC(=O)[C@@H](CC(=O)O)OCc2ccccc2NC(=O)[C@H](CC(N)=O)NC(=O)[C@H](CC(N)=O)NC(=O)[C@@H](CC(N)=O)NC1=O,Ratio [7]: 10; Ratio [8]: 1.5
,,,,0.054 µM,0.049 µM,CC[C@H](C)[C@@H]1NC(=O)[C@H](CC(=O)O)NC(=O)c2ccccc2NC(=O)[C@H](CC(N)=O)NC(=O)[C@H](CC(N)=O)NC(=O)[C@H](CC(N)=O)NC1=O,
,,,,0.029 µM,0.045 µM,CC[C@H](C)[C@@H]1NC(=O)[C@@H](CC(=O)O)OCc2ccccc2NC(=O)[C@H](CC(N)=O)NC(=O)[C@H](CC(N)=O)NC(=O)[C@H](CC(N)=O)NC1=O,
,,,,,0.013 µM,H-KEEKDINNNVKKT-OH,
